Here are results for 42 compounds from ChEMBL document CHEMBL4002644, “Discovery of GBT440, an Orally Bioavailable R-State Stabilizer of Sickle Cell Hemoglobin” (ACS Med Chem Lett, 2017).

For data set [1], the system named is Hemoglobin HbA (Homo sapiens), P69905+P68871 [E7V]. The data set is described as follows: Induction of R-state stabilization of Hb betaGlu6Val mutant in sickle disease patient purified HbS/HbA mixture assessed as change from baseline of partial pressure of O2 at which HbS is 50% saturated with O2 at 30 uM preincubated for 45 mins followed by oxygenation for 10 mins and subsequent deoxygenation by hemoximetry relative to control. The procedure, abridged: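 Oxygen equilibrium curves were run on a Hemox Analyzer using Hb purified from sickle disease blood (an HbA/HbS mixture) at 25 μM. Compound was tested at 30 μM, or at 500 μM where noted. The read-out was the % change from baseline in the pO2 at which HbS is 50% saturated (Δp50).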

Data set [2] has the same test system. Kind of data set: Induction of R-state stabilization of Hb betaGlu6Val mutant in sickle cell disease transfused human whole blood assessed as change from baseline of partial pressure of O2 at which HbS is 50% saturated with O2 at 1 mM preincubated for 45 mins followed by 20 mins oxygenation/deoxygenation cycle by hemoximetry relative to control. An outline of the steps:
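Whole blood from transfused SCD subjects, at 20% hematocrit (Hb 1 mM), was run with compound at 1 mM. Oxygen equilibrium curves were measured by hemoximetry. The value is the % change from baseline in the pO2 giving 50% O2 saturation (Δp50).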

The test system of data set [3] is Rattus norvegicus. Kind of data set: Dose normalized AUC (0 to infinity) in Sprague-Dawley rat at 7.2 to 120 mg/kg, po by LC-MS/MS analysis. It counts as ADME, organism-based. The conditions noted are these: in vivo. An outline of the steps: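 Rat oral PK: AUC(0–∞) divided by the oral dose, expressed as (ng·h/mL)/(mg/kg).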
The subject of data set [4] is Blood. The data set is described as follows: Half life in Sprague-Dawley rat blood at 7.2 to 120 mg/kg, po by LC-MS/MS analysis. Format: ADME, organism-based. The note with it: in vivo.
The species named for data set [5] is Homo sapiens. Kind of data set: Induction of R-state stabilization of sickle cell Hb betaGlu6Val mutant purified from sickle cell patient assessed as inhibition of KH2PO4-induced polymerization by measuring change from baseline of delay time for onset of polymerization at 75 uM preincubated for 1 hr followed by deoxygenation for …. Set-up: scale not given: the % may be the effect or the level left.

In data set [6] the test system is Hemoglobin HbA (Homo sapiens), P69905+P68871 [E7V]. The data set is described as follows: Induction of R-state stabilization of Hb betaGlu6Val mutant in sickle disease patient purified HbS/HbA mixture assessed as change from baseline of partial pressure of O2 at which HbS is 50% saturated with O2 at 5 mM preincubated for 45 mins followed by 20 mins oxygenation/deoxygenation cycle by hemoximetry relative to control.

Data set [7] is described as follows: Ratio of drug level in Sprague-Dawley rat RBC to plasma at 7.2 to 120 mg/kg, po by LC-MS/MS analysis. The conditions noted are these: red blood cells (RBC) / plasma. It counts as ADME, organism-based.
The subject of data set [8] is Hemoglobin HbA (Homo sapiens), P69905+P68871 [E7V]. Kind of data set: Induction of R-state stabilization of Hb betaGlu6Val mutant in sickle disease patient purified HbS/HbA mixture assessed as change from baseline of partial pressure of O2 at which HbS is 50% saturated with O2 at 100 uM preincubated for 45 mins followed by 20 mins oxygenation/deoxygenation cycle by hemoximetry relative to control.

Calls of active or inactive are those of the source. The calls are words filed in the database; no cut-off is given here.

On to `COc1cc(C=O)c(OCc2cccn3cncc23)cn1`, for which the Activity in data set [1] amounted to 37.9%.
With `CC(C)n1nccc1-c1ncccc1COc1cccnc1C=O`, the Activity came to 56.4% in data set [2], 53.3% in data set [1] and 70.3% in data set [5]. The compound further yielded an AUC/dose in data set [3] of 34.2 ng·h/mL/mg/kg. This compound also displayed a t1/2 in data set [4] of 0.7 h.
On to `COc1cc(C=O)c(OCc2cccn3ccnc23)cn1`, for which, in data set [1], the Activity came out at 44.4%.
On the same count and under the same terms, the figure for `COc1cc(C=O)c(OCc2cc(C#N)cn3ccnc23)cn1` is 3.5%; for `COc1cc(C=O)c(OCc2cc3ccccc3nc2-c2ccn[nH]2)cn1` it is 14.2%.
Take `O=Cc1ccc(CO)o1`: the outcome in data set [6] was Active.
As for `COc1cc(C=O)c(OCc2cccc3ncccc23)cn1`, the Activity in data set [1] stood at 36%.
Same read-out and setting: to `COc1cc(C=O)c(OCc2cncc(-c3ccn[nH]3)c2)cn1` belongs 9%.
Take `COCCOc1cc(C=O)c(OCc2cccnc2-c2ccnn2C(C)C)cn1`: the figures for the Activity in data set [2], in data set [1] and in data set [5] were 68.9%, 55.9% and 77.8%, respectively. Also, the AUC/dose in data set [3] worked out at 1950 ng·h/mL/mg/kg. For the same compound, the t1/2 in data set [4] came to 1.5 h.
Take `CC(C)n1nccc1-c1ncccc1COc1ccccc1C=O`: the Activity was 80.6% in data set [2] and 136% in data set [5]. For the same compound, the AUC/dose in data set [3] was 1059 ng·h/mL/mg/kg. Further, the t1/2 in data set [4] was 2.1 h.
Turning to `COc1cc(C=O)c(OCc2c(-c3cc[nH]n3)ccn3ccnc23)cn1`, the Activity in data set [1] was found to be 29.1%.
Same read-out and setting: the figure for `COc1cc(C=O)c(OCc2cc(-c3nn[nH]n3)cn3ccnc23)cn1` is 21.1%.
Still for that read-out and setting: to `COc1cc(C=O)c(OCc2ccc3ccccc3n2)cn1` belongs 43.2%.
As for `COc1cc(C=O)c(OCc2cccnc2-n2cccn2)cn1`, in data set [1], the Activity came to 31.8%.
The same measure, in the same setting: the figure for `COc1cc(C=O)c(OCc2cccn3c(C)nnc23)cn1` is 42.2%.
Still for that read-out and setting: the figure for `COC(=O)c1cc(COc2cnc(OC)cc2C=O)c2nccn2c1` is 16.4%.
Still for that read-out and setting: to `COc1cc(C=O)c(OCc2cccc3ocnc23)cn1` belongs 37%.
Take `COc1cc(C=O)c(OCc2ccc3ccncc3c2)cn1`: the Activity in data set [1] came to 13.7%.
Still for that read-out and setting: to `COc1cc(C=O)c(OCc2ccnc3cccnc23)cn1` belongs 23.1%.
The same measure, in the same setting: to `COc1cc(C=O)c(OCc2cncc(-c3ccn(C)n3)c2)cn1` belongs 29.4%.
Regarding `COc1cc(C=O)c(OCc2cccnc2-c2c(C)cnn2C)cn1`, the Activity came to 27.4% in data set [1] and 64.5% in data set [5].
As to `CC(C)n1nccc1-c1ncccc1COc1cnc(O)cc1C=O`, the Activity in data set [2] worked out at 62.5%; in data set [1], 59.6%; in data set [5] it was 128%.
In the case of `COc1cc(C=O)c(OCc2cncc(-c3ccnn3C)c2)cn1`, the Activity in data set [1] stood at 11.2%.
Usually Kp stands for tissue or fluid exposure divided by exposure in the circulation. Consider `COc1cc(C=O)c(OCc2cccnc2-c2ccnn2C(C)C)cn1`, for which the Kp in data set [7] was 38. For the same compound, the Activity came out at 66.9% in data set [2], 66.2% in data set [1] and 115% in data set [5]. In data set [3], this compound had an AUC/dose of 20.6 ng·h/mL/mg/kg. The compound also had a t1/2 in data set [4] of 2.7 h.
Take `COc1cc(C=O)c(OCc2cc(-c3ccn[nH]3)cn3ccnc23)cn1`: the Activity in data set [1] was determined as 2.8%.
`Cc1ccc(OCc2cccnc2-c2ccnn2C(C)C)c(C=O)n1`: the Activity in data set [2] was 65.4%; in data set [1], 61.7%; in data set [5], 62.6%. The same compound showed an AUC/dose in data set [3] of 1710 ng·h/mL/mg/kg. For the same compound, the t1/2 in data set [4] is 1.5 h.
On the same counts, the results for `COc1cncc(OCc2cccnc2-c2ccnn2C(C)C)c1C=O` are 55%, 54.5%, 131%, 36.4 ng·h/mL/mg/kg and 2.5 h.
With `COc1cc(C=O)c(OCc2cccnc2-c2ccn[nH]2)cn1`, the Activity in data set [2] was determined as 19.2%; in data set [1], 40.2%.
Consider `COc1ccc(OCc2cccn3ccnc23)c(C=O)c1`, for which the outcome in data set [8] was Active. In addition, in data set [1], the Activity amounted to 33%.
As for `COc1cc(C=O)c(OCc2cc3ccccc3nc2Cl)cn1`, the Activity in data set [1] was 4%.
In the case of `COc1cc(C=O)c(OCc2cccnc2-c2[nH]ncc2C)cn1`, the Activity amounted to 43.1% in data set [2], 51.7% in data set [1] and 64.5% in data set [5].
Regarding `CC(C)n1nccc1-c1ncccc1COc1cnc(OC(F)F)cc1C=O`, the Activity came out at 49.7% in data set [2], 43.1% in data set [1] and 73.1% in data set [5].
As to `COc1cc(C=O)c(OCc2cc(Br)cn3ccnc23)cn1`, the Activity in data set [1] was found to be 11.7%.
For `COc1cc(C=O)c(OCc2cncc(-c3nnn[nH]3)c2)cn1`, the Activity in data set [1] worked out at 21.9%.
On the same count and under the same terms, the figure for `COc1cc(C=O)c(OCc2cccc3c2cnn3C)cn1` is 32.7%.
Same read-out and setting: the figure for `COc1cc(C=O)c(OCc2cnccc2-c2cn[nH]c2)cn1` is 17.1%.
As to `CC(C)n1nccc1-c1ncccc1COc1cncc(O)c1C=O`, the Activity came to 72.5% in data set [2], 70.5% in data set [1] and 167% in data set [5]. Also, the AUC/dose in data set [3] came out at 10887 ng·h/mL/mg/kg. The t1/2 in data set [4] was determined as 8.1 h.
As for `COc1cc(C=O)c(OCc2cc(-c3cn[nH]c3)cn3ccnc23)cn1`, the Activity in data set [1] amounted to 28.2%.
With `COc1cc(C=O)c(OCc2nccc3ccccc23)cn1`, the Activity in data set [1] is 40.2%.
Consider `CC(C)n1nccc1-c1ncccc1COc1cccc(F)c1C=O`, for which the Activity came out at 72.8% in data set [2], 67.8% in data set [1] and 104% in data set [5]. For the same compound, the AUC/dose in data set [3] came out at 438 ng·h/mL/mg/kg. In addition, the t1/2 in data set [4] is 2.7 h.
As for `COc1ccc(OCc2cccnc2)c(C=O)c1`, in data set [8], the outcome was Active. In data set [1], the Activity turned out to be 34%.
Turning to `COc1cc(C=O)c(OCc2cccnc2-c2ccnn2CCO)cn1`, the Activity in data set [2] came to 64.7%; in data set [1] it was 32.7%; in data set [5] it was 105%.
